Data from ChEMBL document CHEMBL2069190, “Identification of new γ-hydroxybutenolides that preferentially inhibit the activity of mPGES-1” (Bioorg Med Chem, 2012).
Active and inactive are the calls of the source. The rule behind the calls is not given here.

Legend:
[1] = system: A549; experiment: Antiinflammatory activity in human A549 cells assessed as inhibition of IL-1beta-induced mPGES1 expression at 10 uM treated 30 mins prior to IL-1beta challenge measured after 48 hrs by Western blot analysis relative to control; assay type: functional, cell-based
Outline: (§1)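 A549 cells (DMEM high glucose, 10% heat-inactivated FCS, penicillin/streptomycin, 37 °C, 5% CO2) pre-incubated 30 min with compound or vehicle (DMSO, 0.3%), then IL-1b (2 ng/mL) added. After 48 h, cells lysed; mPGES-1 protein analysed by Western blot with b-actin as loading control. Bands semi-quantified by densitometry as % of uninhibited DMSO control, mean SD, n = 3.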

[2] = biological target: T1, Prostaglandin E synthase (Homo sapiens, UniProt O14684); experiment: Inhibition of mPGES-1-mediated PGE2 formation in IL-1beta-stimulated human A549 cells preincubated for 10 mins measured after 1 min by RP-HPLC analysis; assay type: cell-based
T1 sequence (O14684 whole entry): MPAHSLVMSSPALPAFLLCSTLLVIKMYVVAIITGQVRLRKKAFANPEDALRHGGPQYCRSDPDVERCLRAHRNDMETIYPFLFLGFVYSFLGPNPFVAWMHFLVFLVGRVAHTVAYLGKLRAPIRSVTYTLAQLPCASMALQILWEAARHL
Outline: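 Microsomes from A549 cells treated 48 h with 1 ng/mL IL-1b, isolated by sonication and differential centrifugation (10,000×g 10 min, 174,000×g 1 h, 4 °C). Diluted in 0.1 M potassium phosphate pH 7.4 with 2.5 mM glutathione. Pre-incubated with compound or vehicle on ice, then 20 µM PGH2 added. PGE2 measured by RP-HPLC as % of DMSO control, mean S.E., n = 3–4.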

[3] = biological target: T2, Prostaglandin G/H synthase 1 (Ovis aries) (UniProt P05979); experiment: Inhibition of ovine COX1 at 10 uM preincubated for 5 mins measured after 5 mins
T2 sequence (whole entry): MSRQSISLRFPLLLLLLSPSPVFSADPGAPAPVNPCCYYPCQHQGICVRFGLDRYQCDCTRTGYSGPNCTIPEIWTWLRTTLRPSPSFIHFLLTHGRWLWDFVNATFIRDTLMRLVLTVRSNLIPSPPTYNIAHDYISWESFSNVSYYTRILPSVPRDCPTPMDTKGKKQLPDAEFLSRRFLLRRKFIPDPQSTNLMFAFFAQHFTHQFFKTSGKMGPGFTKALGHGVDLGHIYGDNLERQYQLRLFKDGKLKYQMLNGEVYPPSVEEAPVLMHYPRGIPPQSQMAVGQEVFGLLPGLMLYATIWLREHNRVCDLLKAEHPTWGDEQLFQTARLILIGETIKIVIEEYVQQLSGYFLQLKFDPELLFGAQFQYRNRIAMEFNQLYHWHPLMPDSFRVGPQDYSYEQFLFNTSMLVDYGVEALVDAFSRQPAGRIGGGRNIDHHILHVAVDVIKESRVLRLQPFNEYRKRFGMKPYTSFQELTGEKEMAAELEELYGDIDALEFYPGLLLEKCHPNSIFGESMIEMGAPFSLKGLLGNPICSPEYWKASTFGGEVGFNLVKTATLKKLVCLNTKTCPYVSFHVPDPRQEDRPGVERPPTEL

[4] = Cytotoxicity against human primary monocytes at 10 uM after 24 hrs by MTT assay; conditions: monocyte
[5] = biological target: T3, Polyunsaturated fatty acid lipoxygenase ALOX12 (Homo sapiens) (UniProt P18054); experiment: Inhibition of 12-lipoxygenase in A23187-stimulated human platelets assessed as reduction of 12(S)-H(P)ETE formation preincubated 15 mins by RP-HPLC analysis
T3 sequence (whole entry): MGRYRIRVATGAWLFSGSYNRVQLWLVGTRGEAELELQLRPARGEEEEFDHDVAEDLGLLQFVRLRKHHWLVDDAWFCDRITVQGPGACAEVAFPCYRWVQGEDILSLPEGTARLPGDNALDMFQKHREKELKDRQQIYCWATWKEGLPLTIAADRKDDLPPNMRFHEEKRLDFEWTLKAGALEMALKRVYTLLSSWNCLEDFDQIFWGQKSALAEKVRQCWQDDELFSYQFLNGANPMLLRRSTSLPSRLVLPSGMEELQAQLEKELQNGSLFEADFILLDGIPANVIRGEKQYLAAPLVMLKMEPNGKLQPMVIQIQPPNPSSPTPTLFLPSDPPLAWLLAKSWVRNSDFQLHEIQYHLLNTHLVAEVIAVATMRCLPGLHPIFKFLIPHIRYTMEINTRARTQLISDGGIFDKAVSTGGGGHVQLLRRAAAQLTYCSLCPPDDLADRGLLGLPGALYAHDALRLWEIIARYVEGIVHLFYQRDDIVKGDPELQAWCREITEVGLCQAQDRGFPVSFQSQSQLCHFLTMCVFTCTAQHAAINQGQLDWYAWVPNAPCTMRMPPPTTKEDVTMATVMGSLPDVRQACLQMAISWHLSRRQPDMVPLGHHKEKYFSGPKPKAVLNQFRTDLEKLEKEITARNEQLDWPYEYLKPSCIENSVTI

[6] = biological target: T4, Polyunsaturated fatty acid 5-lipoxygenase (Homo sapiens) (UniProt P09917); experiment: Inhibition of 5-lipoxygenase in A23187-stimulated human PMNL assessed as inhibition of 15-H(p)ETE formation preincubated 15 mins by RP-HPLC analysis
T4 sequence (whole entry): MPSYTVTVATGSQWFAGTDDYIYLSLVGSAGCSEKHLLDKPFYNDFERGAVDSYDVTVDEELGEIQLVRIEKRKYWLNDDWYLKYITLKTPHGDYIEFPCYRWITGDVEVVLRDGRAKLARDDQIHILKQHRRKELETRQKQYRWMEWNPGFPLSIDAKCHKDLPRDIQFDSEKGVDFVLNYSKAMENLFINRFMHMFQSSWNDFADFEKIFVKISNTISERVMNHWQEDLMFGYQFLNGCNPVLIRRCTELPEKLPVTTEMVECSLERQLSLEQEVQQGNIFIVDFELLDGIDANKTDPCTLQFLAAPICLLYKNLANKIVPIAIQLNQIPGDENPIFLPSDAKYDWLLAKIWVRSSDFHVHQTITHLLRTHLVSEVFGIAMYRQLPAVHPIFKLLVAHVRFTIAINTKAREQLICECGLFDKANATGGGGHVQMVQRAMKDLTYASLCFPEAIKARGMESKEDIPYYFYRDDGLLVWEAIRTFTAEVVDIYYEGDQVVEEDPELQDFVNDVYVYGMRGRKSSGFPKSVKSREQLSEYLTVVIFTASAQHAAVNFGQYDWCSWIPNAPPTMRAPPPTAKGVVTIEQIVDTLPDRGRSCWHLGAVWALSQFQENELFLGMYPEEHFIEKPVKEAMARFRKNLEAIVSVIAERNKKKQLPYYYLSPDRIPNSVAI

[7] = Inhibition of His-tagged human recombinant cPLA2alpha expressed in baculovirus infected insect sf9 cells assessed as inhibition of arachidonic acid formation after 1 hr by RP-HPLC analysis
[8] = Cytotoxicity against mouse […] cells at 10 uM after 24 hrs by MTT assay
[9] = biological target: T5, Prostaglandin G/H synthase 2 (Homo sapiens) (UniProt P35354); experiment: Inhibition of human COX2 at 10 uM preincubated for 5 mins measured after 5 mins
T5 sequence (whole entry): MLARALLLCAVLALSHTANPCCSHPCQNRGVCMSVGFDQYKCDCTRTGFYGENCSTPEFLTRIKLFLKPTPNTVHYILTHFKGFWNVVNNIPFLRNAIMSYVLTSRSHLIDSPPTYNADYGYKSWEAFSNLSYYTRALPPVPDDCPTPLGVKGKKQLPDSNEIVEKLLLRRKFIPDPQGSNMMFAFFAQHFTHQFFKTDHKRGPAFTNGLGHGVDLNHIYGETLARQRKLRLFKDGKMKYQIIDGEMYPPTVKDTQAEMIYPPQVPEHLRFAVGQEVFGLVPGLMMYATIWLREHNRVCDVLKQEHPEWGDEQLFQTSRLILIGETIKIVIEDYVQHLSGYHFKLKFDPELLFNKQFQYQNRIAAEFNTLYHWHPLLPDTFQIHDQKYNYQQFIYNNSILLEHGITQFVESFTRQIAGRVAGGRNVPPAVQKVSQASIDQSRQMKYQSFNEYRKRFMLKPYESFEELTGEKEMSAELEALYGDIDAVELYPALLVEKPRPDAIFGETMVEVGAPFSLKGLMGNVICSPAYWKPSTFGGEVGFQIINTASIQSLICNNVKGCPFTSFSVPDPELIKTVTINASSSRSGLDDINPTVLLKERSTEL

[10] = biological target: T6, Polyunsaturated fatty acid lipoxygenase ALOX15 (Homo sapiens) (UniProt P16050); experiment: Inhibition of 15-lipoxygenase in A23187-stimulated human PMNL assessed as inhibition of 15-H(p)ETE formation preincubated 15 mins by RP-HPLC analysis
T6 sequence (whole entry): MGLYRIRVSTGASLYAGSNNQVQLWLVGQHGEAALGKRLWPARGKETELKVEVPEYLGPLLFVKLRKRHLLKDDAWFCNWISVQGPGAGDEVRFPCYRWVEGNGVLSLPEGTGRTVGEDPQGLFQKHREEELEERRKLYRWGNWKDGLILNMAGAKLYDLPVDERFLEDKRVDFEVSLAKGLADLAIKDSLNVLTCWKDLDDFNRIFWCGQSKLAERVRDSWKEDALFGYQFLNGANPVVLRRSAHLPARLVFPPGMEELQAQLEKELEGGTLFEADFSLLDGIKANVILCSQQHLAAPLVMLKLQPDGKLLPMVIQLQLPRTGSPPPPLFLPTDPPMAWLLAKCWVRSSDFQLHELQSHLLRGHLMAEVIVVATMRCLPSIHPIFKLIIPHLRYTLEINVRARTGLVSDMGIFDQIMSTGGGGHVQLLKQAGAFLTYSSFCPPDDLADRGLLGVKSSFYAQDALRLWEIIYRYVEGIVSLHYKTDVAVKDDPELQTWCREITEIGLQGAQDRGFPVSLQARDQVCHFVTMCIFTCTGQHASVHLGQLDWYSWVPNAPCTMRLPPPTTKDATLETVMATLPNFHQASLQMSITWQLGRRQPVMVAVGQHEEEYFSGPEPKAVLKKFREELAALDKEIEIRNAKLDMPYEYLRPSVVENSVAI

[11] = system: A549; experiment: Antiinflammatory activity in human A549 cells assessed as inhibition of IL-1beta-induced mPGES1 expression at 1 uM treated 30 mins prior to IL-1beta challenge measured after 48 hrs by Western blot analysis relative to control; assay type: functional, cell-based; outline: as §1

## O=C1OC(O)C(c2cccc(C(=O)N3CCOCC3)c2)=C1Br (stereo not drawn)
[1]
  inhibition: inactive

## O=C1OC(O)C(c2ccc(C(=O)N3CCOCC3)cc2)=C1Br (stereo not drawn)
[1]
  inhibition: inactive

## O=C1OC(O)C(c2ccc(C(=O)N3CCCCC3)cc2)=C1Br (stereo not drawn)
[1]
  inhibition: inactive

## O=C1OC(O)C(c2cccc(C(=O)Nc3ccccc3)c2)=C1Br (stereo not drawn)
[1]
  inhibition: inactive

## O=C1OC(O)C(c2cccc(C(=O)NCc3ccccc3)c2)=C1Br (stereo not drawn)
[1]
  inhibition: inactive

## O=C1OC(O)C(c2ccc(C(=O)N3CCCC3)cc2)=C1Br (stereo not drawn)
[1]
  inhibition: inactive

## O=C1OC(O)C(c2cc3ccccc3s2)=C1Br (stereo not drawn)
[2]
  IC50: > 10 µM

## O=C1OC(O)C(c2ccc(C(=O)N3CCNCC3)cc2)=C1Br (stereo not drawn)
[1]
  inhibition: inactive

## O=C1OC(O)C(c2cccc(C(=O)N3CCCC3)c2)=C1Br (stereo not drawn)
[1]
  inhibition: inactive

## O=C1OC(O)C(c2ccc(C(=O)Nc3ccccc3)cc2)=C1Br (stereo not drawn)
[2]
  IC50: 0.9 µM
[3]
  inhibition: inactive
[4]
  Activity: Non-toxic
[5]
  inhibition: inactive
[6]
  inhibition: 22%
[7]
  inhibition: inactive
[8]
  Activity: Non-toxic
[9]
  inhibition: inactive
[10]
  inhibition: inactive
[1]
  inhibition: inactive

## C[C@@H]1C[C@H]2[C@@H]3CCC4=CC(=O)C=C[C@]4(C)[C@@]3(F)[C@@H](O)C[C@]2(C)[C@@]1(O)C(=O)CO
[11]
  inhibition: Active

## O=C1OC(O)C(c2ccc(C(=O)NCc3ccccc3)cc2)=C1Br (stereo not drawn)
[2]
  IC50: 5.6 µM
[1]
  inhibition: inactive

## O=C1OC(O)C(c2cccc(C(=O)N3CCCCC3)c2)=C1Br (stereo not drawn)
[1]
  inhibition: inactive
